Measured values published in ChEMBL document CHEMBL1157575, “Antitumor agents. 272. Structure-activity relationships and in vivo selective anti-breast cancer activity of novel neo-tanshinlactone analogues” (J Med Chem, 2010).
In brackets after ≈: the same amount, converted by molar mass.

Columns and labels:
SK-BR-3 = experiment: Growth inhibition of human SK-BR-3 cells after 72 hrs by SRB assay; assay type: functional; conditions: SK-BR-3, 72 h, read-out: ED50 (the source's name)
In short: (§1)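 SRB assay. Cells were grown in RPMI-1640 with 10% FBS at 37 °C and 5% CO2, then seeded in 96-well plates. Compound was added from DMSO stock, followed by 72 h incubation. Cells were fixed with 10% TCA, stained with 0.4% SRB, solubilized in 10 mM Tris base, and read at 515 nm. ED50 is the concentration giving 50% reduction of net protein increase versus control; mean of at least three independent determinations.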

DU-145 = experiment: Cytotoxicity against human DU145 cells after 72 hrs by SRB assay; assay type: functional; conditions: DU-145, 72 h, read-out: ED50 (the source's name)
KB = experiment: Cytotoxicity against human KB cells after 72 hrs by SRB assay; assay type: functional; conditions: read-out: ED50 (the source's name); in short: as §1
ZR-75-1 [1] = experiment: Growth inhibition of human ZR-75-1 cells after 72 hrs by SRB assay; assay type: functional; conditions: ZR-75-1, 72 h, read-out: ED50 (the source's name); in short: as §1
MDA-MB-231 = experiment: Growth inhibition of human MDA-MB-231 cells after 72 hrs by SRB assay; assay type: functional; conditions: MDA-MB-231, 72 h, read-out: ED50 (the source's name); in short: as §1
[2] = Cytotoxicity against human KBVIN cells after 72 hrs by SRB assay; assay type: functional; conditions: read-out: ED50 (the source's name); in short: as §1
MCF7 = experiment: Growth inhibition of human MCF7 cells after 72 hrs by SRB assay; assay type: functional; conditions: MCF7, 72 h, read-out: ED50 (the source's name); in short: as §1
A549 = experiment: Cytotoxicity against human A549 cells after 72 hrs by SRB assay; assay type: functional; conditions: A549, 72 h, read-out: ED50 (the source's name)
ZR-75-1 [3] = experiment: Selectivity for ED50 for human ZR-75-1 to ED50 for human SK-BR-3; assay type: functional
In short: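 SRB growth assay: ZR-75-1 and SK-BR-3 cells in RPMI-1640 with 10% FBS at 37 °C under 5% CO2, seeded in 96-well plates, compound added from DMSO stock, 72 h exposure, TCA fixation, SRB staining, absorbance at 515 nm. ED50 is 50% reduction of net protein increase, averaged from ≥3 independent runs; ratio of ZR-75-1 to SK-BR-3 ED50.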

ZR-75-1 [4] = experiment: Antitumor activity against human ZR-75-1 cells xenografted in athymic nude mouse SCID assessed as tumor growth delay at 20 mg/kg, ip administered in Q4D X 5 schedule; assay type: functional; conditions: route intraperitoneal
In short: (§2)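 Female SCID mice, 5 weeks old, 20-24 g, implanted s.c. in the right flank with 1 × 10^7 ZR-75-1 cells in PBS. Tumors were caliper-measured, with volume = w² × l/2. Dosing was i.p. in vehicle (4% benzyl alcohol/6% cremophor/90% D5W); vehicle controls were given qod to end. TTE is the mean time to endpoint. %TGD = (T−C)/C × 100. Logrank test, P ≤ 0.05.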

ZR-75-1 [5] = experiment: Antitumor activity against human ZR-75-1 cells xenografted in athymic nude mouse SCID assessed as mean time to end point at 20 mg/kg, ip administered in Q4D X 5 schedule; assay type: functional; conditions: route intraperitoneal; in short: as §2
ZR-75-1 [6] = experiment: Antitumor activity against human ZR-75-1 cells xenografted in athymic nude mouse SCID assessed as mean time to end point at 10 mg/kg, ip administered in QOD schedule; assay type: functional; conditions: route intraperitoneal; in short: as §2
[7] = molecular target: Tyrosine-protein kinase ABL1 (Mus musculus) (UniProt P00520); experiment: Inhibition of mouse recombinant ABL expressed in Escherichia coli at 10 uM
ZR-75-1 [8] = experiment: Antitumor activity against human ZR-75-1 cells xenografted in athymic nude mouse SCID assessed as tumor growth delay at 10 mg/kg, ip administered in QOD schedule; assay type: functional; conditions: route intraperitoneal; in short: as §2
[9] = molecular target: RAC-alpha serine/threonine-protein kinase (Homo sapiens) (UniProt P31749); experiment: Inhibition of human recombinant AKT1 expressed in Sf21 cells at 10 uM
[10] = Cytotoxicity against human MCF10A cells after 72 hrs by MTT assay; assay type: cell-based, MCF-10A; conditions: read-out: ED50
In short: (§3)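 MTT assay. Cells were seeded at 5000/well in recommended growth medium and incubated overnight. Compound was added in DMSO, followed by 72 h at 37 °C in 5% CO2. MTT reagent was added for 2 h and formazan was read at OD 570 nm. Values were interpolated ED50; data are from replicates in a single experiment.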

[11] = Cytotoxicity against human 184A1 cells after 72 hrs by MTT assay; assay type: cell-based; conditions: read-out: ED50; in short: as §3
[12] = molecular target: Casein kinase II subunit alpha (Homo sapiens) (UniProt P68400); experiment: Inhibition of human recombinant CK2alpha1 expressed in Sf9 cells at 10 uM
Casein kinase II subunit alpha (Homo sapiens), sequence (P68400 whole entry, looked up): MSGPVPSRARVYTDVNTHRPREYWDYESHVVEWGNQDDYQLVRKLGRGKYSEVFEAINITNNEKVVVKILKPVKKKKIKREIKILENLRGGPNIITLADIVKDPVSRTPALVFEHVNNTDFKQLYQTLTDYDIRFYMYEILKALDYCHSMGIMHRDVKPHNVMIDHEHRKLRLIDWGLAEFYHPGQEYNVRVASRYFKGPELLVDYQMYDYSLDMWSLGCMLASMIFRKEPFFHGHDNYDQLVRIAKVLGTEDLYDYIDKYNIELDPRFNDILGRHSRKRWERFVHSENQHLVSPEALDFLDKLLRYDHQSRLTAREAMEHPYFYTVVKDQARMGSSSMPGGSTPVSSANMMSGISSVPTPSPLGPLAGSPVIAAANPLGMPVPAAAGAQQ

Tyrosine-protein kinase ABL1 (Mus musculus), sequence (P00520 whole entry): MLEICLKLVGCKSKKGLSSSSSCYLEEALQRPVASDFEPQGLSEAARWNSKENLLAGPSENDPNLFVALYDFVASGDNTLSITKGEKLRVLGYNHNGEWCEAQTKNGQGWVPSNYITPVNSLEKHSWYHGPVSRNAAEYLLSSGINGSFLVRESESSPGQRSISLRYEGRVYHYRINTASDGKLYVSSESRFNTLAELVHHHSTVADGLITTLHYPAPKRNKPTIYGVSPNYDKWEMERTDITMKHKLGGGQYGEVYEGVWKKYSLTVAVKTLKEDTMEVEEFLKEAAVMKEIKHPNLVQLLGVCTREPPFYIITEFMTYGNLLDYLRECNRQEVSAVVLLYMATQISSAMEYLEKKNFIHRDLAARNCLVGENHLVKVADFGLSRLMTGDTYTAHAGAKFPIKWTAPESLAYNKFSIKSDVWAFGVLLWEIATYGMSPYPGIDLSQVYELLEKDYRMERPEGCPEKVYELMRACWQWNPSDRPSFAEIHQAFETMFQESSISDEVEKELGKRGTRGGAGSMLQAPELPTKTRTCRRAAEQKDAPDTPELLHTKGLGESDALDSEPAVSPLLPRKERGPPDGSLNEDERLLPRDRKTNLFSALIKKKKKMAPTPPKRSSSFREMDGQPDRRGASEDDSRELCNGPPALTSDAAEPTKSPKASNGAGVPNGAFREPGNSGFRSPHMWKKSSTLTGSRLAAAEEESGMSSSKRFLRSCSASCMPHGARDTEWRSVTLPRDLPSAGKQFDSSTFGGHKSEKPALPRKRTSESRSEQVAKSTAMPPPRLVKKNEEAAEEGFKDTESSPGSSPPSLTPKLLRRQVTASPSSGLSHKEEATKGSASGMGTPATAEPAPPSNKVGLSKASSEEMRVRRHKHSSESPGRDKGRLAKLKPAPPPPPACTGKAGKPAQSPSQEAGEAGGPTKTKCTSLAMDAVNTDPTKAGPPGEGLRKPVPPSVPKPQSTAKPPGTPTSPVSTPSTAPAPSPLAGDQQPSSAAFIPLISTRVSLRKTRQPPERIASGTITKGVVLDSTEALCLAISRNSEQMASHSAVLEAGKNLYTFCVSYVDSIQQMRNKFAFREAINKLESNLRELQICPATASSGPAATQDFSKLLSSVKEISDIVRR
RAC-alpha serine/threonine-protein kinase (Homo sapiens), sequence (P31749 whole entry): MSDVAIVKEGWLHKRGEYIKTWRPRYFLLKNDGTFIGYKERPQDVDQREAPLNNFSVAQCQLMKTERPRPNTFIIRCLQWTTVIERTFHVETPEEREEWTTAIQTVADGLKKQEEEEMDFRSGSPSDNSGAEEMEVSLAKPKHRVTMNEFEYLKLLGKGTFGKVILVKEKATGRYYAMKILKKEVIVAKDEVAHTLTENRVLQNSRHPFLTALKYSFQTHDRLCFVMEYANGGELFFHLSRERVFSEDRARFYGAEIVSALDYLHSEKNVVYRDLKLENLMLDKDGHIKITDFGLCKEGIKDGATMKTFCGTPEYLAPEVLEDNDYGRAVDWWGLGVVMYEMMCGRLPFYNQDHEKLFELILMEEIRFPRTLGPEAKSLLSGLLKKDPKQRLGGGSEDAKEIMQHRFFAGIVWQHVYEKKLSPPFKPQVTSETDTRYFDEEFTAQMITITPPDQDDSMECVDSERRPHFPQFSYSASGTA

Structure (SMILES)	EC50 (SK-BR-3) [mg/L]	EC50 (KB) [mg/L]	EC50 (ZR-75-1 [1]) [mg/L]	EC50 (MDA-MB-231) [mg/L]	EC50 (MCF7) [mg/L]	other results
COc1ccc(-c2coc3c2c(=O)oc2c4ccccc4ccc32)cc1	5.8 (≈ 16.9 µM)					
COc1cccc2c1ccc1c3occ(C)c3c(=O)oc21	0.2 (≈ 0.714 µM)	13 (≈ 46.4 µM)	0.1 (≈ 0.357 µM)	6.4 (≈ 22.8 µM)	2.3 (≈ 8.21 µM)	EC50 (DU-145): 14 mg/L (≈ 50 µM); EC50 [2]: 12 mg/L (≈ 42.8 µM)
CCc1coc2c1c(=O)oc1c3cccc(C)c3ccc21	11 (≈ 39.5 µM)				7.5 (≈ 26.9 µM)	
CCc1cccc2c1ccc1c3oc(C)c(C)c3c(=O)oc21	9.8 (≈ 33.5 µM)				8 (≈ 27.4 µM)	
Cc1coc2c1c(=O)oc1c3cccc(F)c3ccc21	1.1 (≈ 4.1 µM)	13 (≈ 48.5 µM)	0.8 (≈ 2.98 µM)	> 10	4.5 (≈ 16.8 µM)	EC50 (DU-145): 18 mg/L (≈ 67.1 µM); EC50 [2]: 15 mg/L (≈ 55.9 µM); EC50 (A549): 14 mg/L (≈ 52.2 µM)
Cc1coc2c1c(=O)oc1c3cccc(C(C)Br)c3ccc21 (centres undefined)	0.1 (≈ 0.28 µM)	13 (≈ 36.4 µM)	0.1 (≈ 0.28 µM)	14 (≈ 39.2 µM)		EC50 (DU-145): 18 mg/L (≈ 50.4 µM); EC50 [2]: > 20 mg/L; EC50 (A549): > 20 mg/L
CCc1cccc2c1ccc1c3occ(CC)c3c(=O)oc21	1.5 (≈ 5.13 µM)	12 (≈ 41 µM)	0.6 (≈ 2.05 µM)	> 10	1.3 (≈ 4.45 µM)	EC50 (DU-145): 16 mg/L (≈ 54.7 µM); EC50 [2]: 15 mg/L (≈ 51.3 µM); EC50 (A549): 18 mg/L (≈ 61.6 µM)
Cc1coc2c1c(=O)oc1c3cccc(O)c3ccc21	5 (≈ 18.8 µM)				15 (≈ 56.3 µM)	
CCc1coc2c1c(=O)oc1c3ccccc3ccc21	1.8 (≈ 6.81 µM)	7.5 (≈ 28.4 µM)	2.3 (≈ 8.7 µM)	> 10	2.5 (≈ 9.46 µM)	EC50 (DU-145): 8.7 mg/L (≈ 32.9 µM); EC50 [2]: 6.6 mg/L (≈ 25 µM); EC50 (A549): 8.2 mg/L (≈ 31 µM)
Cc1coc2c1c(=O)oc1c3cccc(OCCN(C)C)c3ccc21	5.8 (≈ 17.2 µM)				5 (≈ 14.8 µM)	
CC(=O)Oc1cccc2c1ccc1c3occ(C)c3c(=O)oc21	5.7 (≈ 18.5 µM)				6 (≈ 19.5 µM)	
CCCc1cccc2c1ccc1c3occ(C)c3c(=O)oc21	0.1 (≈ 0.342 µM)	12 (≈ 41 µM)	0.3 (≈ 1.03 µM)	> 10	1.2 (≈ 4.1 µM)	EC50 (DU-145): 15 mg/L (≈ 51.3 µM); EC50 [2]: 11 mg/L (≈ 37.6 µM); Ratio ED50 (ZR-75-1 [3]): 3
CCc1cccc2c1ccc1c3c(c(=O)oc12)C(C)CO3 (centres undefined)	5.1 (≈ 18.2 µM)					
CCCn1c(=O)c2c3occ(C)c3c(=O)oc2c2ccccc21	15 (≈ 48.5 µM)				> 20	
CCOc1cccc2c1ccc1c3occ(C)c3c(=O)oc21	2.5 (≈ 8.49 µM)	3.7 (≈ 12.6 µM)	1.9 (≈ 6.46 µM)	9.8 (≈ 33.3 µM)	> 20	EC50 (DU-145): 4.7 mg/L (≈ 16 µM); EC50 [2]: 5.3 mg/L (≈ 18 µM); EC50 (A549): 3.5 mg/L (≈ 11.9 µM)
Cc1cccc2c1ccc1c3occ(C)c3c(=O)oc21	0.2 (≈ 0.757 µM)		0.3 (≈ 1.14 µM)	10 (≈ 37.8 µM)	0.6 (≈ 2.27 µM)	

Structure (SMILES)	EC50 (SK-BR-3) [mg/L]	EC50 (KB) [mg/L]	EC50 (ZR-75-1 [1]) [mg/L]	EC50 (MDA-MB-231) [mg/L]	EC50 (MCF7) [mg/L]	other results
Cc1ccc2c(=O)oc3c4ccccc4ccc3c2c1	> 20					
Cc1coc2c1c(=O)oc1c3cccc(C(C)C)c3ccc21	2 (≈ 6.84 µM)	11 (≈ 37.6 µM)	0.2 (≈ 0.684 µM)	> 10	1.4 (≈ 4.79 µM)	EC50 [2]: 7.3 mg/L (≈ 25 µM); Ratio ED50 (ZR-75-1 [3]): 10
CCc1cccc2c1ccc1c3occ(C)c3/c(=N/O)oc21	19 (≈ 64.8 µM)				> 20	
CC(=O)O[C@H]1C(=O)[C@@]2(C)[C@H]([C@H](OC(=O)c3ccccc3)[C@]3(O)C[C@H](OC(=O)[C@H](O)[C@@H](NC(=O)c4ccccc4)c4ccccc4)C(C)=C1C3(C)C)[C@]1(OC(C)=O)CO[C@@H]1C[C@@H]2O [PACLITAXEL]						Activity (ZR-75-1 [4]): 132%; Activity (ZR-75-1 [5]): 35 days
CCc1cccc2c1ccc1c3oc(C)cc3c(=O)oc21	2.1 (≈ 7.55 µM)	14 (≈ 50.3 µM)	2.2 (≈ 7.9 µM)	9.6 (≈ 34.5 µM)	> 20	EC50 [2]: 13 mg/L (≈ 46.7 µM); EC50 (A549): 12 mg/L (≈ 43.1 µM)
Cc1coc2c1c(=O)[nH]c1c3ccccc3ccc12	4.4 (≈ 17.7 µM)					
Cc1oc2c(c1C)c(=O)oc1c3ccccc3ccc21	6.9 (≈ 26.1 µM)				> 20	
Cc1cc2c(=O)oc3c4ccccc4ccc3c2o1	12 (≈ 48 µM)				> 20	
Cc1coc2c1c(=O)oc1c3ccccc3n(C)c(=O)c21	12 (≈ 42.7 µM)				11 (≈ 39.1 µM)	
Cc1coc2c1c(=S)oc1c3ccccc3ccc21	> 20				> 20	
CCc1cccc2c1ccc1c3occ(-c4ccc(OC)cc4)c3c(=O)oc21	> 20				> 20	
Cc1coc2c1c(=O)oc1c3ccccc3ccc21	1 (≈ 4 µM)		4 (≈ 16 µM)		4 (≈ 16 µM)	
CC1COc2c1c(=O)oc1c2ccc2ccccc21 (centres undefined)	14 (≈ 55.5 µM)					
Cc1coc2c1c(=O)sc1c3ccccc3ccc21	12 (≈ 45.1 µM)				> 20	
CCc1cccc2c1ccc1c3occ(C)c3c(=S)oc21	16 (≈ 54.4 µM)				> 20	
CCc1cccc2c1ccc1c3occ(C)c3c(=O)oc21	0.1 (≈ 0.359 µM)	13 (≈ 46.7 µM)	0.1 (≈ 0.359 µM)	8.8 (≈ 31.6 µM)	0.2 (≈ 0.719 µM)	EC50 (DU-145): 16 mg/L (≈ 57.5 µM); Activity (ZR-75-1 [6]): 29.5 days; inhibition [7]: 93%; Activity (ZR-75-1 [8]): 95%; inhibition [9]: 93%; CC50 at 72 h [10]: 2.7 mg/L (≈ 9.7 µM); CC50 at 72 h [11]: 4.4 mg/L (≈ 15.8 µM); inhibition [12]: 99%; EC50 (A549): 11 mg/L (≈ 39.5 µM)
